Source: PubChem BioAssay (several laboratories)
The list is not random: actives were taken first. Their share in the collection is about 5.1%.
STAT3 blocker – reduces IL-6 driven STAT3 reporter signal; AID 862; inhibition, % at 5.5 µM; 0.89% of 190,000 active; U3A cells, IL-6 STAT3-luciferase reporter, luminescence; host cell line lacks STAT1;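 active = inhibition above the mean inhibition across all screened compounds plus 3 SD, cut at about 44% in these data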;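 also: 0% = DMSO only wells and 100% = 100 µM nifuroxazide control wells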
STAT1 inh – inhibitors of IFN-gamma induced STAT1 signaling; NIH 3T3 STAT1-luciferase reporter, luminescence; inhibition, % at 5.5 µM; 0.35% of 200,000 active;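 active = inhibition above a set limit, the mean inhibition across all tested compounds plus 3 SD, cut at about 34% in these data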;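 also: 0% = IFN-gamma with DMSO and 100% = IFN-gamma with 300 µM nifuroxazide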
APP 5'UTR act – activates APP 5'UTR luciferase reporter; SH-SY5Y APP 5'UTR luciferase reporter, luminescence; zero percent = DMSO vehicle wells; activation, % at 2 µM; 1% of 190,000 active;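 active = activation above a set limit, based on mean plus 3 SD of controls, cut at about 140% in these data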
STAT1 act – increases IFN-gamma driven STAT1 reporter signal; NIH 3T3 STAT1-luciferase reporter, luminescence; 100% = IFN-gamma alone, no compound; activation (% of control), % at 5.5 µM; 2.6% of 200,000 active; AID 932;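 active = activation above the screen-wide mean activation plus 3 SD, cut at about 130% in these data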;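 also: raw ratio to IFN-gamma control signal so 100% means no change and 0% no light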
STAT3 activator – STAT3 signaling activation; activation (% of control), % at 5.6 µM; U3A cells, IL-6 STAT3-luciferase reporter, luminescence; 100% = signal with IL-6 EC80 alone; 0.91% of 190,000 active;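 active = activation above the screen-wide mean of compound activation plus 3 SD, cut at about 130% in these data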;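 also: 0% = background luminescence of wells with medium and substrate only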
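Material: human STAT1-deficient U3A cells with stable STAT3-luciferase reporter / Probe or stimulus: IL-6 stimulus at 33 ng/mL final / Schedule: 1 h compound pre-exposure, 6 h IL-6 stimulation, 37 °C / Technique: luminescence / Read-out basis: percent of IL-6-only median luminescence / Control set: IL-6-only high control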
NF-kB expr up – compounds increasing NF-kB expression in human neuronal cells | NF-kB reporter expression; active compounds read high | fold change at 12.5 µM | 1.6% of 190,000 active; in the data active = fold change above about 3.3
STAT1 act conf – confirmation of STAT1 signaling activators; shares compounds with STAT1 act; NIH 3T3 STAT1-luciferase reporter, IFN-gamma potentiation, luminescence; 100% = IFN-gamma EC80 alone, no compound; activation (% of control), % at 5.7 µM; 97% of 1,200 active; AID 1262;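 active = activation above a set limit carried over from the earlier primary STAT1 screen, cut at about 140% in these data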;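 also: simple ratio to median IFN-gamma plus DMSO wells so 0% means no light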
NFkB act STAT1ct – counter-screen for STAT1 activators: NF-kappaB activation; activation (% of control), % at 5.7 µM; 43% of 1,200 active; shares compounds with STAT1 act; HEK293T NF-kB luciferase reporter, TNF-alpha stimulated, luminescence; 100% = TNF-alpha with vehicle only; AID 1306;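 active = activation above the mean of solvent-only control wells plus 3 SD, set per campaign, cut at about 130% in these data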;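 also: TNF-alpha given at a submaximal dose yielding about 80% of full reporter signal; values are well signal over median control so 100% means no change and 0% no light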
STAT3 act 2 – counter-screen for STAT1 activators: human STAT3 activation; shares compounds with STAT1 act; U3A cells STAT3-luciferase reporter, IL-6, luminescence; cells lack STAT1; 100 = IL-6 alone, no compound effect; activation (% of control), % at 5.7 µM; 46% of 1,200 active; AID 1316;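 active = activation above the solvent-only control well mean plus 3 SD, set per plate batch, cut at about 110% in these data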;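 also: 0% = no luminescence and 100% = median IL-6 plus DMSO wells; higher means more STAT3 reporter activation so hits are non-selective activators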
Numbers without * were called inactive; · = no result given.

SMILES	STAT3 blocker	STAT1 inh	APP 5'UTR act	STAT1 act	STAT3 activator	NF-kB expr up	STAT1 act conf	NFkB act STAT1ct	STAT3 act 2
N=C1c2ccccc2CN1CC(=O)c1ccccc1	-12.5	-90.6	142.9*	182.4*	106.4	7.81*	153.9*	129.9	119.0*
CC(=O)Nc1ccccc1C(=O)OCc1ccc(F)cc1	3.0	-83.1	6.0	174.6*	104.2	0.97	124.5	109.0	97.5
CCCN(CC#CCOc1ccc(OC)cc1)CCC	3.1	-7.2	20.1	106.6	101.2	1.21	·	·	·
O=c1[nH]c(=S)[nH]c(O)c1N=Nc1cc2c(cc1[N+](=O)[O-])OCO2	8.4	4.1	-13.0	95.0	99.5	1.13	·	·	·
CC(=O)Nc1ccccc1C(=O)OCC(=O)c1ccc2c(c1)OCCO2	-5.6	-82.9	76.9	175.2*	110.1	0.63	203.1*	120.4	115.9*
CCCCCCn1c(O)c(C=NC2CCN(Cc3ccccc3)CC2)c(=O)[nH]c1=O	33.1	-4.8	-20.5	107.5	72.5	0.53	·	·	·
